Laboratory results: ChEMBL document CHEMBL1649261, “Pharmacodynamic profile of tigecycline against methicillin-resistant Staphylococcus aureus in an experimental pneumonia model” (Antimicrob Agents Chemother, 2009)
≈ marks a conversion by molar mass, not a printed value.

Legend:
Type in all cases: functional
[1] = test system: Staphylococcus aureus; experiment: Antibacterial activity against methicillin-susceptible Staphylococcus aureus ATCC 29213 by microdilution method
Method in brief: (§1)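 Tigecycline MIC measured in triplicate by broth microdilution following CLSI guidelines. Isolates were stored at −80°C in skim milk and subcultured twice on blood agar before testing.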

[2] = test system: Staphylococcus aureus; experiment: Antibacterial activity against community-acquired methicillin-resistant Staphylococcus aureus 144 by microdilution method; method in brief: as §1
[3] = test system: Staphylococcus aureus; experiment: Antibacterial activity against community-acquired methicillin-resistant Staphylococcus aureus 156 by microdilution method; method in brief: as §1
[4] = test system: Staphylococcus aureus; experiment: Antibacterial activity against community-acquired methicillin-resistant Staphylococcus aureus 147 by microdilution method; method in brief: as §1
[5] = test system: Staphylococcus aureus; experiment: Antibacterial activity against hospital-acquired methicillin-resistant Staphylococcus aureus 56 by microdilution method; method in brief: as §1
[6] = test system: Staphylococcus aureus; experiment: Antibacterial activity against hospital-acquired methicillin-resistant Staphylococcus aureus 152 by microdilution method; method in brief: as §1

Structure (SMILES)	MIC [1] [µg/mL]	MIC [2] [µg/mL]	MIC [3] [µg/mL]	MIC [4] [µg/mL]	MIC [5] [µg/mL]	MIC [6] [µg/mL]
CCC[C@@H]1C[C@@H](C(=O)N[C@@H]([C@H]2O[C@H](SC)[C@H](O)[C@@H](O)[C@H]2O)[C@H](C)Cl)N(C)C1 [CLINDAMYCIN]	0.125 (≈ 0.294 µM)	> 16	≤ 0.5	0.125 (≈ 0.294 µM)	0.25 (≈ 0.588 µM)	0.125 (≈ 0.294 µM)
C[C@H]1c2cccc(O)c2C(=O)C2=C(O)[C@]3(O)C(=O)C(C(N)=O)=C(O)[C@@H](N(C)C)[C@@H]3[C@@H](O)[C@@H]21.O [DOXYCYCLINE]	0.5	0.5		2	8	0.5
CC[C@H]1OC(=O)[C@H](C)[C@@H](O[C@H]2C[C@@](C)(OC)[C@@H](O)[C@H](C)O2)[C@H](C)[C@@H](O[C@@H]2O[C@H](C)C[C@H](N(C)C)[C@H]2O)[C@](C)(O)C[C@@H](C)C(=O)[C@H](C)[C@@H](O)[C@]1(C)O [ERYTHROMYCIN]	1 (≈ 1.36 µM)	> 32	> 32	> 32	32 (≈ 43.6 µM)	1 (≈ 1.36 µM)
